Results from ChEMBL document CHEMBL1146121 (J Med Chem, 2006).

Experiments:
[1] = test system: Plasmodium falciparum; test: Inhibition of Plasmodium falciparum 3D7; assay type: functional, organism-based
Method in brief: (§1)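 Intraerythrocytic parasites cultured with the test agent in a semiautomated microdilution format. Growth was followed by incorporation of tritium-labelled hypoxanthine.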

[2] = test system: Plasmodium falciparum; test: Inhibition of Plasmodium falciparum Dd2; assay type: functional, organism-based; method in brief: as §1
[3] = molecular target: T1, 1-deoxy-D-xylulose 5-phosphate reductoisomerase (Escherichia coli K-12, UniProt P45568); test: Inhibition of recombinant Escherichia coli DXR
T1 sequence (P45568 whole entry): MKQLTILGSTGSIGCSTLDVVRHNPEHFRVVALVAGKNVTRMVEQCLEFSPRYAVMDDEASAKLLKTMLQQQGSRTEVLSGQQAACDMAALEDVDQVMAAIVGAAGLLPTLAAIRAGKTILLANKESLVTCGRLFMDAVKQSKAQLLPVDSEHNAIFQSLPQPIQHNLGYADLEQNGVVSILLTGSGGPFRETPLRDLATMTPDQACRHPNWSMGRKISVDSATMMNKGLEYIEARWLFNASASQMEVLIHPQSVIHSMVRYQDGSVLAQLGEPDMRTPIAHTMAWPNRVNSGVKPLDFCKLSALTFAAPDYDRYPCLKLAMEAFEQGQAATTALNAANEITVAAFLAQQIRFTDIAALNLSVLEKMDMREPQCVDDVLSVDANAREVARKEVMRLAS
Method in brief: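 Enzyme activity measured as conversion of DOXP to MEP, read out via the NADPH dependence of the reductoisomerase reaction.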

SMILES	IC50 [1]	IC50 [2]	IC50 [3]
O=CN(O)CCCP(=O)(O)O [FOSMIDOMYCIN]	400 nM	480 nM	–
O=CN(O)C[C@@H]1C[C@H]1P(=O)(O)O	2100 nM	2000 nM	313 nM
CC(=O)N(O)C[C@@H]1C[C@H]1P(=O)(O)O	320 nM	480 nM	50 nM
CC(=O)N(O)CC1CC1P(=O)(O)O (centres undefined)	–	–	160 nM
CC(=O)N(O)CCCP(=O)(O)O [FR-900098]	240 nM	280 nM	58 nM
CC(=O)N(O)CC1CC1(c1ccccc1)P(=O)(O)O (centres undefined)	–	–	> 30000 nM
CCC(=O)N(O)C[C@@H]1C[C@H]1P(=O)(O)O	–	–	> 3000 nM
